The values that follow come from ChEMBL document CHEMBL4837219, “Chemical modification of NSC12 leads to a specific FGF-trap with antitumor activity in multiple myeloma” (Eur J Med Chem, 2021).

Molecules are shown by their SMILES. The source made the active and inactive calls. The rule behind the calls is not given here.

Data set [1] relates to KMS-11. Nature of the data set: Trapping activity at FGF in human KMS-11 cells assessed as inhibition of FGFR3 phosphorylation at 6 uM measured after 6 hrs by western blot analysis. Type of data set: cell-based. Summed up: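 KMS-11 cells treated for 6 h with compound at 6.0 µM, then lysed in NP-40 buffer containing orthovanadate and protease inhibitors. Phospho-FGFR3 detected by western blot with anti-phospho-Y724 antibody, using β-actin or α-tubulin as loading control. Result expressed as % inhibition of FGFR3 phosphorylation by densitometry.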
(In general: In western blotting, separated proteins are transferred to a membrane and probed.)

Data set [2] has as its target Estrogen receptor beta (Homo sapiens) (UniProt Q92731). Nature of the data set: Displacement of [3H]estradiol from human full length recombinant ERbeta expressed in baculovirus-infected Sf9 cells at 50 uM incubated for 120 mins by radiometric scintillation counting analysis. Summed up:
(§1)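 Radioligand competition binding to human ERα or ERβ, run as an outsourced panel assay. Readout is % inhibition of specific [3H]estradiol binding at 5.0 and 50 µM compound. Run in duplicate, and the mean of the duplicates is reported.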
For orientation: Loss of bound radioactivity is the signal in a displacement assay; it reports binding, not function.

Data set [3] addresses T1, Estrogen receptor (Homo sapiens) (UniProt P03372).
T1 sequence (whole entry): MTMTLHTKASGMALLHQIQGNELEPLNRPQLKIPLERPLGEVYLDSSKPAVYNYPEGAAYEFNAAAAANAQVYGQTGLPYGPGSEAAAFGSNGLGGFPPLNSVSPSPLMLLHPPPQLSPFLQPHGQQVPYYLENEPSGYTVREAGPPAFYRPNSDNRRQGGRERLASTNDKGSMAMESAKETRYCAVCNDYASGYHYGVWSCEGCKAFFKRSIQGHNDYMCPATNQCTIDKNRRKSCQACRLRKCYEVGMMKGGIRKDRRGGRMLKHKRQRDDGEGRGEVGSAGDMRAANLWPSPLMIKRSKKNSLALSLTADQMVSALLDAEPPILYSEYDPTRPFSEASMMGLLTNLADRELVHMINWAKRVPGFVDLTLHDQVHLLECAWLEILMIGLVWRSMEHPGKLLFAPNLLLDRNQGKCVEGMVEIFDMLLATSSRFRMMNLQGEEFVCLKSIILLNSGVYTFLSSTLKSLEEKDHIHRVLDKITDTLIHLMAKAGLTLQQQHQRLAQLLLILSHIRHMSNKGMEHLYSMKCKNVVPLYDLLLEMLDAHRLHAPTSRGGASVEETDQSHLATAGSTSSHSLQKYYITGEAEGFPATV
Description: Displacement of [3H]estradiol from human full length recombinant ERalpha expressed in baculovirus-infected Sf9 cells at 5 uM incubated for 120 mins by radiometric scintillation counting analysis. Summed up:
as §1

Data set [4] in a line: Drug metabolism in NOD-SCID mouse plasma assessed as (1R)-4,4,4-trifluoro-1-((3S,10R,13S,17S)-3-hydroxy-10,13-dimethyl-2,3,4,7,8,9,10,11,12,13,14,15,16,17-tetradecahydro-1H-cyclopenta[a]phenanthren-17-yl)-3-(trifluoromethyl)butane-1,3-diol formation at 7.5 mg/kg, ip measured after 90 mins by HPLC-MS/MS analysis. As to conditions: in vivo, 1.5 h. Type of data set: ADME, organism-based.

Data set [5] has as its system OPM-2. Description: Antiproliferative activity against human OPM-2 cells assessed as reduction in cell viability incubated for 48 hrs by propidium iodide staining-based flow cytometric analysis. Format: functional. The conditions noted are these: OPM-2, 48 h. Summed up:
(§2)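 Myeloma cells kept at low passage in RPMI1640 with 10% heat-inactivated FBS and 2.0 mM glutamine, Mycoplasma-tested, authenticated. Exposed to increasing concentrations of test compound for 48 h. Viable cells counted as propidium iodide-negative by flow cytometry with absolute counts. IC50 = concentration halving proliferation; mean of at least 2 experiments in triplicate.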

The nature of data set [6]: Total plasma concentration in NOD-SCID mouse at 7.5 mg/kg, ip measured after 90 mins by HPLC/MS/MS analysis. Type of data set: ADME, organism-based. Summed up:
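A single 7.5 mg/kg i.p. dose given to eight-week-old NOD/SCID mice (n = 4). Blood collected at 90 min. Plasma treated with acetonitrile containing internal standard (1:2) to precipitate protein, centrifuged, and the supernatant analyzed by C18 gradient HPLC-MS/MS in ESI-negative MRM mode. Calibration in spiked blank plasma, linear over 1–1000 nM, LOQ 1 nM. Values are mean ± SEM.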

In data set [7] the test system is U-266. Description: Antiproliferative activity against human U-266 cells assessed as reduction in cell viability incubated for 48 hrs by propidium iodide staining-based flow cytometric analysis. The conditions noted are these: U-266, 48 h. Type of data set: functional. Summed up: as §2
(In flow cytometry, cells or beads pass a laser one at a time.)

The subject of data set [8] is OPM-2. Nature of the data set: Trapping activity at FGF in human OPM-2 cells assessed as inhibition of FGFR3 phosphorylation at 6 uM measured after 6 hrs by westernblot analysis. Type of data set: cell-based. Summed up:
(§3)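 Cells cultured in RPMI1640 with 10% FBS and 2.0 mM glutamine, then treated 6 h with 6 µM compound. Washed in cold PBS and lysed in NP-40 buffer (20 mM Tris-HCl pH 8, 1 mM orthovanadate, protease inhibitors). Bradford used to normalize protein. Blots probed for phospho-FGFR3 (Y724), with β-actin or α-tubulin as loading control; percent inhibition read by densitometry.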

Data set [9] has as its target T1, Estrogen receptor (Homo sapiens). Nature of the data set: Displacement of [3H]estradiol from human full length recombinant ERalpha expressed in baculovirus-infected Sf9 cells at 50 uM incubated for 120 mins by radiometric scintillation counting analysis. Summed up:
as §1

The target in data set [10] is Fibroblast growth factor 2 (Homo sapiens, UniProt P09038). Nature of the data set: Binding affinity to FGF2 (unknown origin) by sensor chip immobilization based surface plasmon resonance analysis.
Fibroblast growth factor 2, sequence (P09038 143-288 limits assumed): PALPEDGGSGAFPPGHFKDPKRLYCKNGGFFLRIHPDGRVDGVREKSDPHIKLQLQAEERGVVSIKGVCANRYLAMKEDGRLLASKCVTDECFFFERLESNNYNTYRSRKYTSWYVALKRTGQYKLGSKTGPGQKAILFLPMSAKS
Data set [11] concerns KMS-11. Nature of the data set: Antiproliferative activity against human KMS-11 cells assessed as reduction in cell viability incubated for 48 hrs by propidium iodide staining-based flow cytometric analysis. Type of data set: functional. As to conditions: KMS-11, 48 h. Summed up: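 KMS-11 cells (maintained in RPMI1640 with 10% heat-inactivated FBS and 2.0 mM glutamine) exposed to increasing concentrations of compound for 48 h. Viable PI-negative cells counted by flow cytometry using the analyzer's absolute counting function. IC50 is the concentration giving 50% inhibition of proliferation, taken as the mean of at least 2 experiments run in triplicate.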

In data set [12] the test system is RPMI-8226. Description: Antiproliferative activity against human RPMI-8226 cells assessed as reduction in cell viability incubated for 48 hrs by propidium iodide staining-based flow cytometric analysis. Format: functional. The conditions noted are these: RPMI-8226, 48 h. Summed up: as §2
In data set [13] the test system is KMS-11. Description: Antitumor activity against human KMS-11 cells xenografted in NOD-SCID mouse assessed as tumor growth inhibition at 7.5 mg/kg, ip administered every other day measured at day 17 post-tumor implantation by caliper analysis. Type of data set: functional, organism-based. Summed up: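 Female NOD/SCID mice, six to eight weeks old, injected s.c. with 5 × 10^6 KMS-11 cells in PBS. Once tumors were palpable (10 days), mice were randomized and given 7.5 mg/kg i.p. every other day, with DMSO as vehicle control; n = 5 per group. Tumor volume from caliper measurements, V = (D × d²)/2. Tumors excised and weighed at day 17.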

Data set [14] deals with RPMI-8226. Nature of the data set: Trapping activity at FGF in human RPMI-8226 cells assessed as inhibition of FGFR3 phosphorylation at 6 uM measured after 6 hrs by westernblot analysis. Type of data set: cell-based. Summed up:
as §3

Data set [15] deals with Estrogen receptor beta (Homo sapiens) (UniProt Q92731). Description: Displacement of [3H]estradiol from human full length recombinant ERbeta expressed in baculovirus-infected Sf9 cells at 5 uM incubated for 120 mins by radiometric scintillation counting analysis. Summed up:
as §1

Data set [16] has as its system U-266. Description: Trapping activity at FGF in human U-266 cells assessed as inhibition of FGFR3 phosphorylation at 6 uM measured after 6 hrs by westernblot analysis. Type of data set: cell-based. Summed up: as §3

Estrogen receptor beta (Homo sapiens), sequence (Q92731 whole entry): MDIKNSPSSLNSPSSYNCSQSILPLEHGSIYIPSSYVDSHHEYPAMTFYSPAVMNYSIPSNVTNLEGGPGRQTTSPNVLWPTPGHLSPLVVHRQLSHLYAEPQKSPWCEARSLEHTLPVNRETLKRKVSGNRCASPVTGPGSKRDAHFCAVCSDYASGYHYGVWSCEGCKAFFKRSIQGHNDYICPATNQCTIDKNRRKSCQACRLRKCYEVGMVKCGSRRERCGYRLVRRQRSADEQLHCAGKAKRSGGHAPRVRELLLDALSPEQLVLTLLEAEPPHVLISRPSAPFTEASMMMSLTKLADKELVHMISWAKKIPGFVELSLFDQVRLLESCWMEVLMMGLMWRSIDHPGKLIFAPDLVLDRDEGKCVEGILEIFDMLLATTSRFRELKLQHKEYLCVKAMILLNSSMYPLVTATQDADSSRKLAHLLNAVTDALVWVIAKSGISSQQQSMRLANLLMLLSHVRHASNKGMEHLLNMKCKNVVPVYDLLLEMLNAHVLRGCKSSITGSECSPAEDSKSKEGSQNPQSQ

As to `C[C@]12CC[C@H]3[C@@H](CC=C4C[C@@H](OC(=O)CN)CC[C@@]43C)[C@@H]1CC[C@@H]2[C@H](O)CC(O)(C(F)(F)F)C(F)(F)F`, the inhibition in the data set with KMS-11 [1] was 100%; in data set [2] it was 71.3%; in [3], 7.4%; in data set [9] it was 50%; in data set [15], 21.4%. The Drug metabolism result in data set [4] is listed as “Metabolite_Detected”. Besides, the IC50 came out at 7.3 µM with OPM-2 [5], 6.9 µM in the data set with U-266 [7], 2.3 µM with KMS-11 [11] and 7.3 µM with RPMI-8226 [12]. In data set [6], this compound gave a concentration at 1.5 h of 7.5 nM. Further, the result in the data set with OPM-2 [8], in the data set with RPMI-8226 [14] and in the data set on U-266 [16] was Active. Also, the equilibrium dissociation constant (Kd) in [10] amounted to 30 µM. Besides, in the data set on KMS-11 [13], the result was inactive.
As for `C[C@]12CCC(=O)C[C@@H]1CC[C@@H]1[C@@H]2CC[C@]2(C)[C@@H]([C@H](O)CC(O)(C(F)(F)F)C(F)(F)F)CC[C@@H]12`, the inhibition was 99% in the data set on KMS-11 [1]; 17.6% in data set [2]; 0% in data set [3]; 0% in data set [9]; 4.3% in [15]. The IC50 with OPM-2 [5] was 6.6 µM; in the data set on U-266 [7], 5.4 µM; in the data set with KMS-11 [11] it was 2.4 µM; in the data set on RPMI-8226 [12], 6.6 µM. Further, the concentration at 1.5 h in [6] turned out to be 525 nM. The outcome with OPM-2 [8], in the data set on KMS-11 [13], in the data set with RPMI-8226 [14] and in the data set on U-266 [16] was Active. Moreover, binding in data set [10] was put at a Kd of 30.5 µM.

The inhibition is the share of the control response that was lost under treatment. The term IC50 denotes the point on the concentration scale where inhibition reaches its midpoint. A word on the Kd: it is the concentration at which binding is half-saturated. A low value points to tighter binding.
